Bioassay records as filed in PubChem.
Most compounds without a hit are left out; they make up all but 5.5% or so of the library.
Cl transport mod = modulators of human KCC2 chloride dependent transport; Q9H2X9; KCC2 cells, thallium flux FluoZin-2 fluorescence; B-score of Tl+ flux slope (higher = more flux/activation; lower = inhibition) at 10 µM; 190,000 tested, 2.2% active; AID 1456;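 active = thallium flux slope and its plate-corrected score both differing from the plate sample mean at a set confidence after two filtering rounds, in either direction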;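 note: slope of fluorescence scaled to starting intensity during 10 to 20 s after thallium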
Target sequence (Q9H2X9 whole entry, looked up): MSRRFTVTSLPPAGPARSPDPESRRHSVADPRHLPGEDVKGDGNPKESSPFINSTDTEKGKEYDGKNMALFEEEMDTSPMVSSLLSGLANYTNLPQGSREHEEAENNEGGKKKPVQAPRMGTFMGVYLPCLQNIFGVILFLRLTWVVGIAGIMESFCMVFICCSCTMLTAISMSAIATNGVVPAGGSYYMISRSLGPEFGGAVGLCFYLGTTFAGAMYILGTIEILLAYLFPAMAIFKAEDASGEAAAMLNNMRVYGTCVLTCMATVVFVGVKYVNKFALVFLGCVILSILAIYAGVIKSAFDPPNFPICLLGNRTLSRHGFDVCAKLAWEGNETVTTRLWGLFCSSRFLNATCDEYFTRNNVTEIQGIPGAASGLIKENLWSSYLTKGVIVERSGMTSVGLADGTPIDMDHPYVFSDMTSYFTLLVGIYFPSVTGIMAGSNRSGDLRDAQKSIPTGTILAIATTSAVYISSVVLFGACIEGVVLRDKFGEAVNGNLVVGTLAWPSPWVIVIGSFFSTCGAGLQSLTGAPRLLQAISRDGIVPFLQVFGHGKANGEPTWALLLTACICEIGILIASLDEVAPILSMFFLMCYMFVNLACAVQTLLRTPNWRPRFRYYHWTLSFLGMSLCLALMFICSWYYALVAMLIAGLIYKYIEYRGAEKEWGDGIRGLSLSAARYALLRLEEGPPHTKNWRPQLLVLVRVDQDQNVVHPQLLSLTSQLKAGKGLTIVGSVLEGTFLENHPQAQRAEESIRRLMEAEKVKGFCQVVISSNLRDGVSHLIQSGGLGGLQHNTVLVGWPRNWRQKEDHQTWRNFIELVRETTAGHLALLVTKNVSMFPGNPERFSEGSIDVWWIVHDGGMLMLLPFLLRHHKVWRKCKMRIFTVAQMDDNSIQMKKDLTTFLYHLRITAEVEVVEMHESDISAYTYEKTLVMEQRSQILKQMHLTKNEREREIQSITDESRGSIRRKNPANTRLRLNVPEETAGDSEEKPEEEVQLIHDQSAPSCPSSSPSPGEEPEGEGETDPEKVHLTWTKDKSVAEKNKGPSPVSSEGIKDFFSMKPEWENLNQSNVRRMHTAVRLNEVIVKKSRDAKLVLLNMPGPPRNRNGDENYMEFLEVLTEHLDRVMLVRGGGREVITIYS
STAT1 blocker = reduces IFN-gamma driven STAT1 reporter signal; 200,000 tested, 0.35% active; NIH 3T3 STAT1-luciferase reporter, luminescence; inhibition, % at 5.5 µM;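 active = inhibition above a set limit, the mean inhibition across all tested compounds plus 3 SD, cut at about 34% in these data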
HSV augment = increases HSV replication in cells. HSV replication augmentation in cells, fold increase. 220,000 tested, 0.005% active. AID 1956. maximum fold increase; in the data active = maximum fold increase above about 1.5; inconclusive = no clear call, values can overlap the other calls; tested in PC3 cells
STAT1 act = activators of IFN-gamma induced STAT1 signaling; NIH 3T3 STAT1-luciferase reporter, luminescence; 100% = IFN-gamma alone, no compound; 200,000 tested, 2.6% active; activation (% of control), % at 5.5 µM;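 active = activation above the screen-wide mean activation plus 3 SD, cut at about 130% in these data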
STAT3 act = activators of IL-6 induced STAT3 signaling. U3A cells, IL-6 STAT3-luciferase reporter, luminescence; 100% = signal with IL-6 EC80 alone. activation (% of control), % at 5.6 µM. 190,000 tested, 0.91% active. AID 871;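 active = activation above the screen-wide mean of compound activation plus 3 SD, cut at about 130% in these data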
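Test system: STAT3-luciferase reporter U3A cells; Detection: reporter luminescence signal; Times: 1 h compound pre-exposure, 6 h IL-6 stimulation, 37 °C; Benchmarks: IL-6-only high control; Also added: IL-6 stimulus at 33 ng/mL final.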
STAT3 inh = inhibitors of IL-6 induced STAT3 signaling. U3A cells, IL-6 STAT3-luciferase reporter, luminescence; host cell line lacks STAT1. inhibition, % at 5.5 µM. 190,000 tested, 0.89% active. AID 862;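 active = inhibition above the mean inhibition across all screened compounds plus 3 SD, cut at about 44% in these data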
KCC2 secondary = confirmation of human KCC2 transport modulators; AID 1713; 3,700 tested, 15% active; normalised thallium flux (F/F0 slope) at 10 µM; shares compounds with Cl transport mod; HEK293-KCC2, thallium flux, FluoZin2 fluorescence; hits give high values;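 active = thallium flux slope above the same plate's solvent-only control mean plus 3 SD; inconclusive = the two replicate wells disagree; inactive = no significant difference from solvent-only control wells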
KCC2 bumet counter = thallium flux persisting under bumetanide in KCC2 cells, counter-screen secondary assay; AID 1714; shares compounds with Cl transport mod; normalized thallium flux at 10 µM; 3,700 tested, 49% active; HEK293-KCC2 + bumetanide/ouabain, thallium flux FluoZin2; hits give high values;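 active = thallium entry rate above the same plate's blocked-transporter control wells by more than 3 SD; inconclusive = the two repeat wells disagree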;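 note: raw slope of fluorescence over initial fluorescence between 10 and 20 s after thallium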
KCC2 sec2 = confirmation of human KCC2 transport modulators; shares compounds with Cl transport mod; AID 1715; 3,700 tested, 23% active; normalized thallium flux at 10 µM; HEK293-KCC2, thallium flux FluoZin2 fluorescence; actives lie on both sides; F/F0 rise rate, 10–20 s post-thallium;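 active = thallium flux slope more than 3 SD above or below the plate's solvent-only control mean, mostly below; inconclusive = the two repeat wells disagreed; inactive = no significant shift from solvent-only controls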
HEK counter1 = counter-screen for KCC2 modulators: effect in parental HEK293 cells; shares compounds with Cl transport mod; thallium flux FluoZin2, ouabain; baseline-ratio fluorescence slope, 10–20 s after thallium; thallium flux rate (normalised fluorescence) at 10 µM; 3,700 tested, 46% active; AID 1716;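 active = thallium flux rate significantly above the same plate's solvent-only control wells, beyond their mean plus 3 SD; inconclusive = the two replicate wells gave conflicting results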
KCC2 ouabain = KCC2 (human) modulation, ouabain retest. AID 1717. raw Tl+ flux slope (below DMSO = inhibition, above = activation) at 10 µM. 3,700 tested, 48% active. shares compounds with Cl transport mod. HEK293-KCC2, thallium flux FluoZin2 fluorescence; bidirectional: low = inhibitor, high = activator;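 active = thallium flux slope beyond 3 SD from same-plate DMSO control mean in most replicates, usually higher, sometimes lower; inconclusive = repeat tests gave conflicting results; inactive = no significant difference from controls in most replicates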;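 note: slope of initial-normalized fluorescence between seconds 10 and 20 after thallium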
HEK293 Tl flux2 = counter-screen for KCC2 modulators: effect in parental HEK293 cells; 3,700 tested, 33% active; AID 1718; thallium flux slope at 10 µM; shares compounds with Cl transport mod; thallium flux FluoZin-2 fluorescence slope;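 active = thallium flux slope above the same plate's solvent-control mean plus 3 SD in both duplicate wells; inconclusive = duplicate wells that disagreed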;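 note: run without ouabain in cells lacking the KCC2 cotransporter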
Large screens that a line does not name were inactive (follow-up assays come after a bar, where shown).

COC(=O)c1c(NC(=O)C2CC(=O)NN2Cc2ccccc2)sc(C)c1C (centres undefined)	none
CCOc1ccc(NC(=S)NC(=O)c2c(Cl)c(C)nn2C)c([N+](=O)[O-])c1	Cl transport mod 9.45 | KCC2 secondary inactive | KCC2 bumet counter 0.0171 | KCC2 sec2 inactive | HEK counter1 inconclusive | KCC2 ouabain inconclusive | HEK293 Tl flux2 inactive
Cc1ccc(Cn2ncc3c(N4CCN(c5ccccc5C)CC4)ncnc32)cc1	none
Cc1ccc(-c2oc3ccccc3c(=O)c2O)cc1	Cl transport mod 106 | KCC2 secondary 0.00992 | KCC2 bumet counter 0.101 | KCC2 sec2 0.0811 | HEK counter1 0.0949 | KCC2 ouabain 0.0974 | HEK293 Tl flux2 0.0798
COc1ccc(-c2nc(-c3ccccc3)c(-c3cccs3)[nH]2)cc1OC	Cl transport mod -5.4 | KCC2 secondary inactive | KCC2 bumet counter inactive | KCC2 sec2 inactive | HEK counter1 inactive | KCC2 ouabain inactive | HEK293 Tl flux2 inactive
O=[N+]([O-])c1cc(S(=O)(=O)Nc2cccc(C(F)(F)F)c2)ccc1-n1nnc2ccccc21	Cl transport mod -3.22 | KCC2 secondary inactive | KCC2 bumet counter inactive | KCC2 sec2 inactive | HEK counter1 inactive | KCC2 ouabain 0.0149 | HEK293 Tl flux2 inconclusive
O=C(N/N=C/c1ccccn1)c1ccc(N/N=C/c2ccccn2)cc1	none
c1ccc(-c2nc(Sc3ncnc4c3cnn4-c3ccccc3)n[nH]2)cc1	Cl transport mod -6.7 (no result: HSV augment) | KCC2 secondary inactive | KCC2 bumet counter inactive | KCC2 sec2 0.023 | HEK counter1 inactive | KCC2 ouabain inconclusive | HEK293 Tl flux2 inactive
COc1ccc(-c2cc(C)nc(SCc3cccc(C(=O)O)c3)n2)cc1	Cl transport mod -4.84 | KCC2 secondary inactive | KCC2 bumet counter 0.0126 | KCC2 sec2 inactive | HEK counter1 0.00899 | KCC2 ouabain inactive | HEK293 Tl flux2 inconclusive
COc1ccc(-c2nn(-c3ccccc3)cc2/C=C(\CC(=O)O)c2nc3ccccc3s2)cc1OC	Cl transport mod -3.8 | KCC2 secondary inactive | KCC2 bumet counter inactive | KCC2 sec2 inactive | HEK counter1 inconclusive | KCC2 ouabain 0.014 | HEK293 Tl flux2 inactive
Cn1ccnc1SCC(=O)Nc1ccccc1	none
N#Cc1cc(C(=O)c2cc(Cl)ccc2O)cn(-c2ccccc2)c1=O	Cl transport mod -4.98, HSV augment inconclusive | KCC2 secondary inactive | KCC2 bumet counter inactive | KCC2 sec2 inactive | HEK counter1 inactive | KCC2 ouabain inactive | HEK293 Tl flux2 inactive
COc1ccc(C(=O)CNc2ccc(C)cc2C)cc1	none (no result: STAT1 blocker, STAT1 act, STAT3 act, STAT3 inh)
C=CCn1c(O)c(N=NC(=S)Nc2ccccc2C)c2cc(S(=O)(=O)N3CCOCC3)ccc21	Cl transport mod 13.8 | KCC2 secondary 0.0134 | KCC2 bumet counter 0.0719 | KCC2 sec2 inactive | HEK counter1 0.02 | KCC2 ouabain inactive | HEK293 Tl flux2 0.0146
O=C(O)CCc1cc(I)c(Oc2ccc(O)c(I)c2)c(I)c1	Cl transport mod -4.09 (no result: STAT1 blocker, HSV augment, STAT1 act, STAT3 act, STAT3 inh) | KCC2 secondary inactive | KCC2 bumet counter inconclusive | KCC2 sec2 0.0247 | HEK counter1 inactive | KCC2 ouabain inconclusive | HEK293 Tl flux2 inactive
CCN(CC)CCCOc1ccc(C)cc1Br	none (no result: Cl transport mod) | KCC2 secondary inactive | KCC2 bumet counter inactive | KCC2 sec2 inactive | HEK counter1 inconclusive | KCC2 ouabain inactive | HEK293 Tl flux2 inactive
Cn1c(=O)c([N+](=O)[O-])c(NCc2ccccc2Cl)c2ccccc21	Cl transport mod -4.51 (no result: STAT1 blocker, STAT1 act, STAT3 act, STAT3 inh) | KCC2 secondary inactive | KCC2 bumet counter inactive | KCC2 sec2 inconclusive | HEK counter1 0.00626 | KCC2 ouabain inconclusive | HEK293 Tl flux2 inconclusive
N#Cc1c(-c2ccccc2Cl)cc(-c2ccccc2)[nH]c1=S	Cl transport mod 17 | KCC2 secondary 0.015 | KCC2 bumet counter 0.028 | KCC2 sec2 inactive | HEK counter1 0.022 | KCC2 ouabain 0.035 | HEK293 Tl flux2 0.013
Cc1ccc2nc(NC(=O)c3ccccn3)sc2c1	Cl transport mod 7.89, STAT1 blocker 89.0, STAT3 inh 98.2 | KCC2 secondary inconclusive | KCC2 bumet counter 0.0409 | KCC2 sec2 inactive | HEK counter1 0.0175 | KCC2 ouabain 0.0362 | HEK293 Tl flux2 0.0112
COc1cc(OC)cc(C(C(=O)NCc2ccccc2)N(Cc2ccco2)C(=O)c2ccno2)c1 (centres undefined)	Cl transport mod -2.85 | KCC2 secondary inactive | KCC2 bumet counter inactive | KCC2 sec2 inactive | HEK counter1 inactive | KCC2 ouabain inactive | HEK293 Tl flux2 inactive
CCCCNC(=S)Nc1ccc([N+](=O)[O-])cc1	none
O=C1NCC(O)=C1C=NCCO	none (no result: Cl transport mod) | KCC2 secondary inactive | KCC2 bumet counter inactive | KCC2 sec2 inactive | HEK counter1 inactive | KCC2 ouabain inactive | HEK293 Tl flux2 inactive
Cc1ccc(C(=O)O)cc1NC(=O)CSc1ncnc2sc3c(c12)CCC3	Cl transport mod 10 (no result: STAT1 blocker, STAT1 act, STAT3 act, STAT3 inh) | KCC2 secondary inactive | KCC2 bumet counter 0.016 | KCC2 sec2 inactive | HEK counter1 0.017 | KCC2 ouabain 0.025 | HEK293 Tl flux2 0.018
CC(C)n1c(-c2ccccc2F)n[nH]c1=S	none
CCCn1c(SCC(=O)N2CCCCC2)nnc1-c1ccco1	Cl transport mod 5.59 | KCC2 secondary inactive | KCC2 bumet counter inactive | KCC2 sec2 inactive | HEK counter1 inactive | KCC2 ouabain inactive | HEK293 Tl flux2 inactive
CN1CCS/C1=C\C=C1/SC(=S)N(CC(=O)O)C1=O	none (no result: HSV augment)
Cc1cccc(C)c1OCc1n[nH]c(=S)n1N	none
COc1ccc2c(c1)[nH]c1c(=O)n(CCCn3ccnc3)cnc12	none
